Reference: ChEMBL document CHEMBL1156678, “A new class of analgesic agents toward prostacyclin receptor inhibition: synthesis, biological studies and QSAR analysis of 1-hydroxyl-2-substituted phenyl-4,4,5,5-tetramethylimidazolines” (Eur J Med Chem, 2008)

Tests used:
[1] = test system: Mus musculus; assay: Analgesic activity in ICR mouse assessed as pain threshold variation at 0.13 mmol/kg, ip after 150 mins by tail flick test; assay type: functional
How it was run: (§1)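 Male ICR mice (25 ± 2 g), kept on a 12/12 h light/dark cycle at 21 ± 2 °C for one day before use. Each received a single i.p. injection in 0.2 ml saline + 0.01 ml DMSO + 0.02 ml Tween-80. Vehicle-only mice served as controls. Basal tail-flick threshold was measured four times (BPT). Thresholds were then read every 30 min for 150 min. PTV = (post-dose threshold − BPT)/BPT. n = 10, x ± SD.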

[2] = test system: Mus musculus; assay: Analgesic activity in ICR mouse assessed as pain threshold variation at 0.13 mmol/kg, ip after 60 mins by tail flick test relative to control; assay type: functional; how it was run: as §1
[3] = test system: Mus musculus; assay: Analgesic activity in ICR mouse assessed as pain threshold variation at 0.13 mmol/kg, ip after 120 mins by tail flick test; assay type: functional; how it was run: as §1
[4] = test system: Mus musculus; assay: Thrombotic toxicity in ICR mouse assessed as tail bleeding time at 1.3 mmol/kg, ip after 60 mins; assay type: organism-based; conditions: in vivo, 1 h
How it was run: (§2)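 Male ICR mice (25 ± 2 g) were kept one day on a 12/12 h light/dark cycle at 21 ± 2 °C. Each received a single i.p. dose of 1.30 mmol/kg in saline/DMSO/Tween-80 (0.2/0.01/0.02 ml), or the solvent only. The restrained mouse had 1 mm cut from the tail before dosing and at 5, 15, 30 and 60 min. Bleeding time (s) is reported as mean ± SD.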

[5] = test system: Mus musculus; assay: Analgesic activity in ICR mouse assessed as pain threshold variation at 0.13 mmol/kg, ip after 90 mins by tail flick test relative to control; assay type: functional; how it was run: as §1
[6] = test system: Mus musculus; assay: Thrombotic toxicity in ICR mouse assessed as tail bleeding time at 1.3 mmol/kg, ip after 5 mins; assay type: organism-based; conditions: in vivo; how it was run: as §2
[7] = test system: Mus musculus; assay: Analgesic activity in ICR mouse assessed as pain threshold variation at 0.13 mmol/kg, ip after 30 mins by tail flick test relative to control; assay type: functional; how it was run: as §1
[8] = test system: Mus musculus; assay: Thrombotic toxicity in ICR mouse assessed as tail bleeding time at 1.3 mmol/kg, ip after 15 mins; assay type: organism-based; conditions: in vivo, 0.25 h; how it was run: as §2
[9] = Cardiovascular toxicity in rat aorta assessed as inhibition of noradrenaline-induced vasoconstriction at 5 mM relative to control; assay type: tissue-based; conditions: isolated rat aorta
How it was run: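 Rat aortic strips were contracted with noradrenaline, washed, stabilized for 30 min, and contracted again. At peak contraction, compound was added (final 5 × 10^-3 M) or vehicle alone. The relaxant response was recorded as percentage inhibition of the contraction.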

[10] = test system: Mus musculus; assay: Thrombotic toxicity in ICR mouse assessed as tail bleeding time at 1.3 mmol/kg, ip after 30 mins; assay type: organism-based; conditions: in vivo, 0.5 h; how it was run: as §2
[11] = test system: Mus musculus; assay: Analgesic activity in ICR mouse assessed as pain threshold variation at 0.0013 mmol/kg, ip after 60 mins by tail flick test relative to control; assay type: functional; how it was run: as §1
[12] = test system: Mus musculus; assay: Analgesic activity in ICR mouse assessed as pain threshold variation at 0.013 mmol/kg, ip after 90 mins by tail flick test relative to control; assay type: functional; how it was run: as §1
[13] = test system: Mus musculus; assay: Analgesic activity in ICR mouse assessed as pain threshold variation at 0.013 mmol/kg, ip after 150 mins by tail flick test relative to control; assay type: functional; how it was run: as §1
[14] = test system: Mus musculus; assay: Analgesic activity in ICR mouse assessed as pain threshold variation at 0.0013 mmol/kg, ip after 150 mins by tail flick test relative to control; assay type: functional; how it was run: as §1
[15] = test system: Mus musculus; assay: Analgesic activity in ICR mouse assessed as pain threshold variation at 0.0013 mmol/kg, ip after 120 mins by tail flick test relative to control; assay type: functional; how it was run: as §1
[16] = test system: Mus musculus; assay: Analgesic activity in ICR mouse assessed as pain threshold variation at 0.013 mmol/kg, ip after 30 mins by tail flick test relative to control; assay type: functional; how it was run: as §1
[17] = test system: Mus musculus; assay: Analgesic activity in ICR mouse assessed as pain threshold variation at 0.013 mmol/kg, ip after 60 mins by tail flick test relative to control; assay type: functional; how it was run: as §1
[18] = test system: Mus musculus; assay: Analgesic activity in ICR mouse assessed as pain threshold variation at 0.0013 mmol/kg, ip after 90 mins by tail flick test relative to control; assay type: functional; how it was run: as §1
[19] = test system: Mus musculus; assay: Analgesic activity in ICR mouse assessed as pain threshold variation at 0.013 mmol/kg, ip after 120 mins by tail flick test relative to control; assay type: functional; how it was run: as §1
[20] = test system: Mus musculus; assay: Analgesic activity in ICR mouse assessed as pain threshold variation at 0.0013 mmol/kg, ip after 30 mins by tail flick test relative to control; assay type: functional; how it was run: as §1

Structure (SMILES)	Activity [1] [%]	Activity [2] [%]	Activity [3] [%]	Activity [4] [s]	Activity [5] [%]	Activity [6] [s]	Activity [7] [%]	Activity [8] [s]	inhibition at 5000 µM [9] [%]	Activity [10] [s]	Activity [11] [%]	Activity [12] [%]	Activity [13] [%]	Activity [14] [%]	Activity [15] [%]	Activity [16] [%]	Activity [17] [%]	Activity [18] [%]	Activity [19] [%]	Activity [20] [%]
CC1(C)N=C(c2ccc([N+](=O)[O-])cc2)N(O)C1(C)C	47.81	38.32	35.97	117	36.31	118	44.15	117	32.7	117	–	–	–	–	–	–	–	–	–	–
COc1cc(C2=NC(C)(C)C(C)(C)N2O)ccc1O	40.56	61.52	52.21	117	60.65	119	47.57	118	20.6	119	–	–	–	–	–	–	–	–	–	–
CC1(C)N=C(c2ccc(Cl)cc2Cl)N(O)C1(C)C	45.99	46.31	46.12	119	44.1	117	46.97	117	15.9	119	–	–	–	–	–	–	–	–	–	–
CC1(C)N=C(c2ccccc2O)N(O)C1(C)C	67.3	49.93	73.13	118	68.27	118	50.76	117	22.9	119	–	–	–	–	–	–	–	–	–	–
CC1(C)N=C(c2cccc([N+](=O)[O-])c2)N(O)C1(C)C	70.83	62.07	60.26	117	63.46	117	52.76	118	31.8	119	–	–	–	–	–	–	–	–	–	–
COc1ccc(C2=NC(C)(C)C(C)(C)N2O)cc1OC	35.37	50.12	38.43	118	54.54	117	50.9	117	17.9	118	–	–	–	–	–	–	–	–	–	–
COc1ccc(C2=NC(C)(C)C(C)(C)N2O)cc1	46.74	76.13	65.23	118	66.49	119	64.55	118	19.7	118	–	–	–	–	–	–	–	–	–	–
CN(C)c1ccc(C2=NC(C)(C)C(C)(C)N2O)cc1	31.27	39.44	37.34	119	40.17	117	34.3	117	6.63	117	–	–	–	–	–	–	–	–	–	–
CC1(C)N=C(c2ccc(Cl)cc2)N(O)C1(C)C	88.42	70.21	74.74	119	75.61	117	63.85	119	23.8	117	30.02	50.88	62.76	42.74	31.55	39.87	47.25	32.13	50	24.97
CC1(C)N=C(c2ccc(Cl)c(Cl)c2)N(O)C1(C)C	50.62	21.43	40.17	117	41.9	118	20.52	118	22.8	118	–	–	–	–	–	–	–	–	–	–
COc1ccc(C2=NC(C)(C)C(C)(C)N2O)cc1O	41.62	59.85	50.77	119	60.71	120	44.33	118	35.1	117	–	–	–	–	–	–	–	–	–	–
CC1(C)N=C(c2ccccc2[N+](=O)[O-])N(O)C1(C)C	40.04	45.14	50.91	118	45.93	119	28.95	119	30.2	119	–	–	–	–	–	–	–	–	–	–
Cc1ccc(C2=NC(C)(C)C(C)(C)N2O)cc1	45.41	55.16	39.96	119	48.82	119	42.06	118	16.7	117	–	–	–	–	–	–	–	–	–	–
CC1(C)N=C(c2ccc(O)cc2)N(O)C1(C)C	27.62	74.74	53.45	119	79.8	116	57.6	118	13.6	119	–	–	–	–	–	–	–	–	–	–
CC1(C)N=C(c2ccccc2F)N(O)C1(C)C	90.94	72.72	75.97	119	73.25	117	66.15	117	22.7	119	36.02	54	69.89	47.03	37.8	45.44	53.11	36.96	56.97	27.64
COc1ccc(C2=NC(C)(C)C(C)(C)N2O)c(OC)c1	37.89	44.85	38.34	117	44.96	118	52.93	118	23.3	119	–	–	–	–	–	–	–	–	–	–
CC1(C)N=C(c2ccc3c(c2)OCO3)N(O)C1(C)C	60.22	68.46	59.77	118	67.15	120	58.82	119	21.9	119	–	–	–	–	–	–	–	–	–	–
CC1(C)N=C(c2ccccc2)N(O)C1(C)C	35.48	37.68	37.41	117	37.07	117	43.67	119	22.9	118	–	–	–	–	–	–	–	–	–	–
CC1(C)N=C(c2cccc(O)c2)N(O)C1(C)C	72.88	59.38	77.78	119	59.94	117	50.69	119	46.3	118	–	–	–	–	–	–	–	–	–	–
